Assay results: ChEMBL document CHEMBL5376013, “Design, synthesis and biological evaluation of novel morpholinopyrimidine-5-carbonitrile derivatives as dual PI3K/mTOR inhibitors” (RSC Med Chem, 2024)

Columns and labels:
Type in all cases: functional
Details in all cases: read-out: GI
CCRF-CEM = assay: Antitumor activity against human CCRF-CEM cells assessed as growth inhibition at 10 uM relative to control
Method in brief: (§1)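 After drug addition, plates were incubated 48 h at 37 °C under 5% CO2. Adherent cells were fixed with cold TCA (10% final, 60 min, 4 °C) and suspension cells with 16% final TCA. Staining used 0.4% SRB in 1% acetic acid, solubilized in 10 mM trizma, read at A515. Percent growth was calculated from time-zero, control and treated absorbances.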

OVCAR-3 = assay: Antitumor activity against human OVCAR-3 cells assessed as growth inhibition at 10 uM relative to control; method in brief: as §1
Malme-3M = assay: Antitumor activity against human Malme-3M cells assessed as growth inhibition at 10 uM relative to control; method in brief: as §1
MCF7 = assay: Antitumor activity against human MCF7 cells assessed as growth inhibition at 10 uM relative to control; method in brief: as §1
RXF 393 = assay: Antitumor activity against human RXF 393 cells assessed as growth inhibition at 10 uM relative to control; method in brief: as §1
NCI-H226 = assay: Antitumor activity against human NCI-H226 cells assessed as growth inhibition at 10 uM relative to control; method in brief: as §1
RPMI-8226 = assay: Antitumor activity against human RPMI-8226 cells assessed as growth inhibition at 10 uM relative to control; method in brief: as §1
MOLT-4 = assay: Antitumor activity against human MOLT-4 cells assessed as growth inhibition at 10 uM relative to control; method in brief: as §1
HOP-92 = assay: Antitumor activity against human HOP-92 cells assessed as growth inhibition at 10 uM relative to control; method in brief: as §1
NCI-H23 = assay: Antitumor activity against human NCI-H23 cells assessed as growth inhibition at 10 uM relative to control; method in brief: as §1
SK-MEL-5 = assay: Antitumor activity against human SK-MEL-5 cells assessed as growth inhibition at 10 uM relative to control
Method in brief: (§2)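 Drug exposure 48 h at 37 °C, 5% CO2. Adherent cells fixed with cold TCA (10% final), suspension cells with TCA (16% final). Stained with 0.4% SRB in 1% acetic acid, dissolved in 10 mM Tris, A515. Growth relative to time-zero and untreated control.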

MDA-MB-231 = assay: Antitumor activity against human MDA-MB-231 cells assessed as growth inhibition at 10 uM relative to control; method in brief: as §1
SW-620 = assay: Antitumor activity against human SW-620 cells assessed as growth inhibition at 10 uM relative to control; method in brief: as §2
DU-145 = assay: Antitumor activity against human DU-145 cells assessed as growth inhibition at 10 uM relative to control; method in brief: as §1
SK-MEL-28 = assay: Antitumor activity against human SK-MEL-28 cells assessed as growth inhibition at 10 uM relative to control; method in brief: as §2
LOX IMVI = assay: Antitumor activity against human LOX IMVI cells assessed as growth inhibition at 10 uM relative to control; method in brief: as §1
HOP-62 = assay: Antitumor activity against human HOP-62 cells assessed as growth inhibition at 10 uM relative to control; method in brief: as §1
UO-31 = assay: Antitumor activity against human UO-31 cells assessed as growth inhibition at 10 uM relative to control; method in brief: as §2
HCT-116 = assay: Antitumor activity against human HCT-116 cells assessed as growth inhibition at 10 uM relative to control; method in brief: as §1
SF-539 = assay: Antitumor activity against human SF-539 cells assessed as growth inhibition at 10 uM relative to control; method in brief: as §1
HT-29 = assay: Antitumor activity against human HT-29 cells assessed as growth inhibition at 10 uM relative to control; method in brief: as §1
PC-3 = assay: Antitumor activity against human PC-3 cells assessed as growth inhibition at 10 uM relative to control; method in brief: as §1
SN12C = assay: Antitumor activity against human SN12C cells assessed as growth inhibition at 10 uM relative to control; method in brief: as §2
SNB-75 = assay: Antitumor activity against human SNB-75 cells assessed as growth inhibition at 10 uM relative to control; method in brief: as §2
U-251 = assay: Antitumor activity against human U-251 cells assessed as growth inhibition at 10 uM relative to control; method in brief: as §2
HCT-15 = assay: Antitumor activity against human HCT-15 cells assessed as growth inhibition at 10 uM relative to control; method in brief: as §1
UACC-62 = assay: Antitumor activity against human UACC-62 cells assessed as growth inhibition at 10 uM relative to control; method in brief: as §2
T47D = assay: Antitumor activity against human T47D cells assessed as growth inhibition at 10 uM relative to control; method in brief: as §2
SK-OV-3 = assay: Antitumor activity against human SK-OV-3 cells assessed as growth inhibition at 10 uM relative to control; method in brief: as §2
COLO 205 = assay: Antitumor activity against human COLO 205 cells assessed as growth inhibition at 10 uM relative to control; method in brief: as §1
A549 = assay: Antitumor activity against human A549 cells assessed as growth inhibition at 10 uM relative to control; method in brief: as §1
NCI-H522 = assay: Antitumor activity against human NCI-H522 cells assessed as growth inhibition at 10 uM relative to control; method in brief: as §1
OVCAR-4 = assay: Antitumor activity against human OVCAR-4 cells assessed as growth inhibition at 10 uM relative to control; method in brief: as §1
UACC-257 = assay: Antitumor activity against human UACC-257 cells assessed as growth inhibition at 10 uM relative to control; method in brief: as §2
KM12 = assay: Antitumor activity against human KM12 cells assessed as growth inhibition at 10 uM relative to control; method in brief: as §1
K562 = assay: Antitumor activity against human K562 cells assessed as growth inhibition at 10 uM relative to control; method in brief: as §1
SNB-19 = assay: Antitumor activity against human SNB-19 cells assessed as growth inhibition at 10 uM relative to control; method in brief: as §2
786-0 = assay: Antitumor activity against human 786-0 cells assessed as growth inhibition at 10 uM relative to control; method in brief: as §1
BT-549 = assay: Antitumor activity against human BT-549 cells assessed as growth inhibition at 10 uM relative to control; method in brief: as §1
NCI/ADR-RES = assay: Antitumor activity against human NCI-ADR-RES cells assessed as growth inhibition at 10 uM relative to control; method in brief: as §1
SF-268 = assay: Antitumor activity against human SF-268 cells assessed as growth inhibition at 10 uM relative to control; method in brief: as §1
CAKI-1 = assay: Antitumor activity against human CAKI-1 cells assessed as growth inhibition at 10 uM relative to control; method in brief: as §1
MDA-MB-468 = assay: Antitumor activity against human MDA-MB-468 cells assessed as growth inhibition at 10 uM relative to control; method in brief: as §1
ACHN = assay: Antitumor activity against human ACHN cells assessed as growth inhibition at 10 uM relative to control; method in brief: as §1
SR = assay: Antitumor activity against human SR cells assessed as growth inhibition at 10 uM relative to control; method in brief: as §2
SK-MEL-2 = assay: Antitumor activity against human SK-MEL-2 cells assessed as growth inhibition at 10 uM relative to control; method in brief: as §1

Compound `N#Cc1c(-c2ccc(Cl)cc2)nc(N/N=C2/C(=O)Nc3ccccc32)nc1N1CCOCC1` has an inhibition of growth at 10 µM (CCRF-CEM) of under 1%, an inhibition of growth at 10 µM (OVCAR-3) of under 1% and an inhibition of growth at 10 µM (Malme-3M) of under 1%. For the same compound, the inhibition of growth at 10 µM (MCF7) was 1%, the inhibition of growth at 10 µM (RXF 393) was under 1% and the inhibition of growth at 10 µM (NCI-H226) was under 1%. It also gave an inhibition of growth at 10 µM (RPMI-8226) of under 1%, an inhibition of growth at 10 µM (MOLT-4) of under 1% and an inhibition of growth at 10 µM (HOP-92) of under 1%. It also gave an inhibition of growth at 10 µM (NCI-H23) of under 1%, an inhibition of growth at 10 µM (SK-MEL-5) of under 1% and an inhibition of growth at 10 µM (MDA-MB-231) of under 1%. For the same compound, the inhibition of growth at 10 µM (SW-620) was 10.1%, the inhibition of growth at 10 µM (DU-145) was under 1% and the inhibition of growth at 10 µM (SK-MEL-28) was under 1%. For the same compound, the inhibition of growth at 10 µM (LOX IMVI) was under 1%, the inhibition of growth at 10 µM (HOP-62) was under 1% and the inhibition of growth at 10 µM (UO-31) was under 1%. The inhibition of growth at 10 µM (HCT-116) was 10.5%, the inhibition of growth at 10 µM (SF-539) was under 1% and the inhibition of growth at 10 µM (HT-29) was under 1%. The inhibition of growth at 10 µM (PC-3) was under 1%, the inhibition of growth at 10 µM (SN12C) was under 1% and the inhibition of growth at 10 µM (SNB-75) was 21%. The inhibition of growth at 10 µM (U-251) was under 1%, the inhibition of growth at 10 µM (HCT-15) was 1% and the inhibition of growth at 10 µM (UACC-62) was under 1%. For the same compound, the inhibition of growth at 10 µM (T47D) was under 1%, the inhibition of growth at 10 µM (SK-OV-3) was under 1% and the inhibition of growth at 10 µM (COLO 205) was 1%. The inhibition of growth at 10 µM (A549) was 12.9%, the inhibition of growth at 10 µM (NCI-H522) was under 1% and the inhibition of growth at 10 µM (OVCAR-4) was under 1%. For the same compound, the inhibition of growth at 10 µM (UACC-257) was under 1%, the inhibition of growth at 10 µM (KM12) was under 1% and the inhibition of growth at 10 µM (K562) was under 1%. For the same compound, the inhibition of growth at 10 µM (SNB-19) was under 1%, the inhibition of growth at 10 µM (786-0) was under 1% and the inhibition of growth at 10 µM (BT-549) was under 1%. For the same compound, the inhibition of growth at 10 µM (NCI/ADR-RES) was under 1%, the inhibition of growth at 10 µM (SF-268) was under 1% and the inhibition of growth at 10 µM (CAKI-1) was under 1%. For the same compound, the inhibition of growth at 10 µM (MDA-MB-468) was under 1%, the inhibition of growth at 10 µM (ACHN) was under 1% and the inhibition of growth at 10 µM (SR) was 25.7%. For the same compound, the inhibition of growth at 10 µM (SK-MEL-2) was under 1%.
With `CSc1nc(O)c(C#N)c(-c2ccc(Cl)cc2)n1` the inhibition of growth at 10 µM (CCRF-CEM) was under 1%, the inhibition of growth at 10 µM (OVCAR-3) was under 1% and the inhibition of growth at 10 µM (Malme-3M) was under 1%. The inhibition of growth at 10 µM (MCF7) was 11%, the inhibition of growth at 10 µM (RXF 393) was under 1% and the inhibition of growth at 10 µM (NCI-H226) was under 1%. It also gave an inhibition of growth at 10 µM (RPMI-8226) of under 1%, an inhibition of growth at 10 µM (MOLT-4) of under 1% and an inhibition of growth at 10 µM (HOP-92) of 24.7%. It also gave an inhibition of growth at 10 µM (NCI-H23) of under 1%, an inhibition of growth at 10 µM (SK-MEL-5) of under 1% and an inhibition of growth at 10 µM (MDA-MB-231) of under 1%. It also gave an inhibition of growth at 10 µM (SW-620) of under 1%, an inhibition of growth at 10 µM (DU-145) of under 1% and an inhibition of growth at 10 µM (SK-MEL-28) of under 1%. For the same compound, the inhibition of growth at 10 µM (LOX IMVI) was under 1%, the inhibition of growth at 10 µM (HOP-62) was under 1% and the inhibition of growth at 10 µM (UO-31) was under 1%. It also gave an inhibition of growth at 10 µM (HCT-116) of under 1%, an inhibition of growth at 10 µM (SF-539) of under 1% and an inhibition of growth at 10 µM (HT-29) of under 1%. It also gave an inhibition of growth at 10 µM (PC-3) of under 1%, an inhibition of growth at 10 µM (SN12C) of under 1% and an inhibition of growth at 10 µM (SNB-75) of 11.3%. The inhibition of growth at 10 µM (U-251) was under 1%, the inhibition of growth at 10 µM (HCT-15) was under 1% and the inhibition of growth at 10 µM (UACC-62) was under 1%. The inhibition of growth at 10 µM (T47D) was under 1%, the inhibition of growth at 10 µM (SK-OV-3) was under 1% and the inhibition of growth at 10 µM (COLO 205) was under 1%. For the same compound, the inhibition of growth at 10 µM (A549) was under 1%, the inhibition of growth at 10 µM (NCI-H522) was under 1% and the inhibition of growth at 10 µM (OVCAR-4) was under 1%. The inhibition of growth at 10 µM (UACC-257) was under 1%, the inhibition of growth at 10 µM (KM12) was under 1% and the inhibition of growth at 10 µM (K562) was under 1%. For the same compound, the inhibition of growth at 10 µM (SNB-19) was under 1%, the inhibition of growth at 10 µM (786-0) was under 1% and the inhibition of growth at 10 µM (BT-549) was under 1%. It also gave an inhibition of growth at 10 µM (NCI/ADR-RES) of under 1%, an inhibition of growth at 10 µM (SF-268) of under 1% and an inhibition of growth at 10 µM (CAKI-1) of under 1%. For the same compound, the inhibition of growth at 10 µM (MDA-MB-468) was under 1%, the inhibition of growth at 10 µM (ACHN) was under 1% and the inhibition of growth at 10 µM (SR) was under 1%. It also gave an inhibition of growth at 10 µM (SK-MEL-2) of under 1%.
